Laboratory results published in ChEMBL document CHEMBL3393048, “Discovery of potent cytotoxic ortho-aryl chalcones as new scaffold targeting tubulin and mitosis with affinity-based fluorescence” (J Med Chem, 2014).
Active and inactive are the calls of the source. No cut-off for these calls is given here.

Key:
MCF7 [1] = assay: Drug resistance index, ratio of IC50 for doxorubicin-resistant human MCF7 cells to IC50 for human MCF7 cells; assay type: functional
Outline: (§1)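 Drug resistance index = IC50 in the resistant line / IC50 in its parental line. […] Pairs: A549/CDDP vs A549, MCF-7/DOX vs MCF-7, A2780/TAX vs A2780, HCT-8/VCT vs HCT-8.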

A549 [2] = assay: Induction of apoptosis in human A549 cells assessed as necrotic cells at 0.5 uM after 48 hrs by Annexin V-FITC/propidium iodide staining-based flow cytometry (reference value: 0.06%); assay type: functional
A549 [3] = assay: Cell cycle arrest in human A549 cells assessed as accumulation at G2/M phase at 7.81 to 250 nM after 24 hrs by Hoechst 33342 staining-based ArrayScanVTI analysis; assay type: functional
Outline: (§2)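 A549 cells were seeded at 5000/well, cultured overnight, then treated 24 h over a 7.81–250 concentration series. Cells were fixed in prewarmed paraformaldehyde 10 min, permeabilized with Triton X-100, and nuclei stained with Hoechst 33342. Imaging was by ArrayScan VTI high-content analysis. Phase percentage = cells within a gated fluorescence intensity / total cells counted.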

A2780 [4] = assay: Antiproliferative activity against taxol-resistant human A2780 cells after 48 hrs by SRB method; assay type: functional, cell-based; conditions: A2780, 48 h
Outline: (§3)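 SRB assay. Cells in DMEM high glucose with 10% FBS were seeded at 5000/well and grown 24 h; a day-0 plate was fixed at that point. Compounds were added in triplicate for 48 h. IC50 came from nonlinear regression of dose–response curves from at least two independent experiments.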

A549 [5] = assay: Induction of apoptosis in human A549 cells assessed as early apoptotic cells at 0.75 uM after 48 hrs by Annexin V-FITC/propidium iodide staining-based flow cytometry (reference value: 0.47%); assay type: functional
A549 [6] = assay: Induction of apoptosis in human A549 cells assessed as early apoptotic cells at 0.5 uM after 48 hrs by Annexin V-FITC/propidium iodide staining-based flow cytometry (reference value: 0.47%); assay type: functional
SW480 = assay: Antiproliferative activity against human SW480 cells after 48 hrs by SRB method; assay type: functional, cell-based; conditions: SW480, 48 h; outline: as §3
A549 [7] = assay: Induction of apoptosis in human A549 cells assessed as necrotic cells at 0.25 uM after 48 hrs by Annexin V-FITC/propidium iodide staining-based flow cytometry (reference value: 0.06%); assay type: functional
MCF7 [8] = assay: Antiproliferative activity against doxorubicin-resistant human MCF7 cells after 48 hrs by SRB method; assay type: functional, cell-based; conditions: MCF7, 48 h; outline: as §3
A549 [9] = assay: Induction of apoptosis in human A549 cells assessed as late apoptotic cells at 0.75 uM after 48 hrs by Annexin V-FITC/propidium iodide staining-based flow cytometry (reference value: 0.10%); assay type: functional
MCF7 [10] = assay: Antiproliferative activity against human MCF7 cells after 48 hrs by SRB method; assay type: functional, cell-based; conditions: MCF7, 48 h; outline: as §3
A549 [11] = assay: Cell cycle arrest in human A549 cells assessed as accumulation at G2/M phase at 62.5 nM after 24 hrs by Hoechst 33342 staining-based ArrayScanVTI analysis; assay type: functional; outline: as §2
A549 [12] = assay: Induction of apoptosis in human A549 cells assessed as late apoptotic cells at 0.25 uM after 48 hrs by Annexin V-FITC/propidium iodide staining-based flow cytometry (reference value: 0.10%); assay type: functional
A549 [13] = assay: Induction of apoptosis in human A549 cells assessed as total apoptotic cells at 0.5 uM after 48 hrs by Annexin V-FITC/propidium iodide staining-based flow cytometry; assay type: functional
A549 [14] = assay: Induction of apoptosis in human A549 cells assessed as late apoptotic cells at 1 uM after 48 hrs by Annexin V-FITC/propidium iodide staining-based flow cytometry (reference value: 0.10%); assay type: functional
A549 [15] = assay: Induction of apoptosis in human A549 cells assessed as early apoptotic cells at 0.25 uM after 48 hrs by Annexin V-FITC/propidium iodide staining-based flow cytometry (reference value: 0.47%); assay type: functional
[16] = Drug resistance index, ratio of IC50 for vincristine-resistant human HCT8 cells to IC50 for human HCT8 cells; assay type: functional, HCT-8; outline: as §1
A549 [17] = assay: Induction of apoptosis in human A549 cells assessed as viable cells at 0.25 uM after 48 hrs by Annexin V-FITC/propidium iodide staining-based flow cytometry (reference value: 99.37%); assay type: functional; conditions: A549, 48 h, read-out: Activity
A549 [18] = assay: Induction of apoptosis in human A549 cells assessed as total apoptotic cells at 0.25 uM after 48 hrs by Annexin V-FITC/propidium iodide staining-based flow cytometry; assay type: functional
A549 [19] = assay: Induction of apoptosis in human A549 cells assessed as viable cells at 1 uM after 48 hrs by Annexin V-FITC/propidium iodide staining-based flow cytometry (reference value: 99.37%); assay type: functional; conditions: A549, 48 h, read-out: Activity
[20] = Antiproliferative activity against human CNE2 cells after 48 hrs by SRB method; assay type: functional, cell-based; conditions: CNE-2, 48 h; outline: as §3
A549 [21] = assay: Induction of apoptosis in human A549 cells assessed as viable cells at 0.75 uM after 48 hrs by Annexin V-FITC/propidium iodide staining-based flow cytometry (reference value: 99.37%); assay type: functional; conditions: A549, 48 h, read-out: Activity
A549 [22] = assay: Induction of apoptosis in human A549 cells assessed as necrotic cells at 0.75 uM after 48 hrs by Annexin V-FITC/propidium iodide staining-based flow cytometry (reference value: 0.06%); assay type: functional
A549 [23] = assay: Induction of apoptosis in human A549 cells assessed as necrotic cells at 1 uM after 48 hrs by Annexin V-FITC/propidium iodide staining-based flow cytometry (reference value: 0.06%); assay type: functional
A2780 [24] = assay: Antiproliferative activity against human A2780 cells after 48 hrs by SRB method; assay type: functional, cell-based; conditions: A2780, 48 h; outline: as §3
HepG2 = assay: Antiproliferative activity against human HepG2 cells after 48 hrs by SRB method; assay type: functional, cell-based; conditions: HepG2, 48 h; outline: as §3
A549 [25] = assay: Induction of apoptosis in human A549 cells assessed as viable cells at 0.5 uM after 48 hrs by Annexin V-FITC/propidium iodide staining-based flow cytometry (reference value: 99.37%); assay type: functional; conditions: A549, 48 h, read-out: Activity
A549 [26] = assay: Induction of apoptosis in human A549 cells assessed as total apoptotic cells at 1 uM after 48 hrs by Annexin V-FITC/propidium iodide staining-based flow cytometry; assay type: functional
[27] = Antiproliferative activity against human HCT8 cells after 48 hrs by SRB method; assay type: functional, cell-based; conditions: HCT-8, 48 h; outline: as §3
A549 [28] = assay: Induction of apoptosis in human A549 cells assessed as total apoptotic cells at 0.75 uM after 48 hrs by Annexin V-FITC/propidium iodide staining-based flow cytometry; assay type: functional
A549 [29] = assay: Antiproliferative activity against cis-platinum-resistant human A549 cells after 48 hrs by SRB method; assay type: functional, cell-based; conditions: A549, 48 h
Outline: as §3, with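 “h. Cells were fixed with TCA at 4 °C for 1 h, stained with 0.4% SRB, and the dye was solubilized in 10 mM Tris pH 10.4. OD was read at 515 nm with day-0 OD subtracted.” for “h.”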

A549 [30] = assay: Drug resistance index, ratio of IC50 for cis-platinum-resistant human A549 cells to IC50 for human A549 cells; assay type: functional; outline: as §1
[31] = Antiproliferative activity against vincristine-resistant human HCT8 cells after 48 hrs by SRB method; assay type: functional, cell-based; conditions: HCT-8, 48 h
Outline: as §3, with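 “h. Cells were fixed with TCA at 4 °C for 1 h, stained with 0.4% SRB, and the dye was solubilized in 10 mM Tris pH 10.4. OD was read at 515 nm with day-0 OD subtracted.” for “h.”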

For `CN(C)c1ccc(/C=C/C(=O)c2ccccc2-c2ccc(F)cc2)cc1`, the “Ratio IC50” value (MCF7 [1]) was 0.68, the Activity (A549 [2]) was 11.95% and the Activity (A549 [3]) was “Active”. For the same molecule, the IC50 (A2780 [4]) was 49 nM, the Activity (A549 [5]) was 36.61% and the Activity (A549 [6]) was 33.86%. It also gave an IC50 (SW480) of 41 nM, an Activity (A549 [7]) of 4.95% and an IC50 (MCF7 [8]) of 45 nM. For the same molecule, the Activity (A549 [9]) was 45.45%, the IC50 (MCF7 [10]) was 230 nM and the Activity (A549 [11]) was “Active”. The Activity (A549 [12]) was 34.43%, the Activity (A549 [13]) was 75.71% and the Activity (A549 [14]) was 42.86%. The Activity (A549 [15]) was 34.67%, the “Ratio IC50” value [16] was 0.72 and the viability at 0.25 µM (A549 [17]) was 25.9%. It also gave an Activity (A549 [18]) of 69.1%, a viability at 1 µM (A549 [19]) of 8.21% and an IC50 [20] of 30 nM. For the same molecule, the viability at 0.75 µM (A549 [21]) was 8.57%, the Activity (A549 [22]) was 9.38% and the Activity (A549 [23]) was 7.91%. For the same molecule, the IC50 (A2780 [24]) was 94 nM, the IC50 (HepG2) was 47 nM and the viability at 0.5 µM (A549 [25]) was 12.3%. The Activity (A549 [26]) was 83.88%, the IC50 [27] was 130 nM and the Activity (A549 [28]) was 82.06%. The IC50 (A549 [29]) was 110 nM, the “Ratio IC50” value (A549 [30]) was 1.6 and the IC50 [31] was 96 nM.
